Source: PubChem
SENP1 FRET inh: blocks the human SENP1 SUMO protease catalytic domain; Q9P0U3; recombinant SENP1 catalytic domain, CyPet-SUMO1-YPet FRET cleavage; inhibition, % at 10 µM; 0.21% of 360,000 active;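 active means inhibition at least 30% at 10 µM, raw YFP signal under a set limit, fluorescence ratio 0.5 to 1.5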
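Material – human SENP1 catalytic domain · Input – SENP1 enzyme, 20 pM final · Compound dosing – single concentration of 10 µM compound, 0.5% DMSO final · Timing – enzyme reaction for 50 min at room temperature, dark · Measured by – FRET fluorescence in CFP and YFP emission channels · Control set – no-enzyme wells low, DMSO-plus-enzyme wells high control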
SENP8 block-1: blocks human SENP8 cleavage of Nedd8 substrate; recombinant SENP8, Nedd8 substrate fluorescence; inhibition, % at 20 µM; 0.64% of 360,000 active; in the data active means inhibition mostly above about 40%, no sharp cut-off; inactive means mostly below about 27%
SENP6 block: inhibitors of human SENP6 protease. inhibition, % at 10 µM. AID 2599. 1.8% of 330,000 active. Q9GZR1. Recombinant SENP6 catalytic domain, aminoluciferin luminescence;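 active means inhibition above about 50% at the single tested dose, limit read from the data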
Target sequence (Q9GZR1 628-1112 limits assumed): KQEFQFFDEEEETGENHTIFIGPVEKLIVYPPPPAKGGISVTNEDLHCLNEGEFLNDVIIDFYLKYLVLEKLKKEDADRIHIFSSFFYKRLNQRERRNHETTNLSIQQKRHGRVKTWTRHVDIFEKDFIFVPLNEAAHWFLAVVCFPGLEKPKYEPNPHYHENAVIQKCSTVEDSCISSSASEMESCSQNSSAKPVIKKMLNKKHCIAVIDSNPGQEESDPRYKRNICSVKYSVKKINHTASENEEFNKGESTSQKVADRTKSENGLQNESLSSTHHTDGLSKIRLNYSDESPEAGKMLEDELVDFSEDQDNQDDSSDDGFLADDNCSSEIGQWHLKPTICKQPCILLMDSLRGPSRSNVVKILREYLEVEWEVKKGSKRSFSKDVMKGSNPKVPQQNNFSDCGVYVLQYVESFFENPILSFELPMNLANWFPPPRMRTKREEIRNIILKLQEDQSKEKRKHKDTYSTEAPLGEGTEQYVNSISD
SENP7 block: SENP7 protease inhibition | Q9BQF6 | recombinant SENP7, Z-RLRGG-aminoluciferin luminescence, 40 min | inhibition, % at 5 µM | 1.5% of 330,000 active | AID 434973;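 active means inhibition above about 50% at the single test dose, limit read from the data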
Apaf-1 inh: inhibitors of human Apaf-1 apoptosome. inhibition, % at 20 µM. 0.71% of 330,000 active. reconstituted apoptosome caspase-3 activity, DEVD-Rh110 fluorescence. O14727. AID 489030; active means inhibition of at least 40% at 20 µM
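detection = Rh110 fluorescence intensity | test system = biochemical Apaf-1 apoptosome reconstitution | also added = cytochrome c and DEVD-Rh110 substrate | schedule = 30 min plus 50 min, RT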
SENP8 block-2: SENP8 protease inhibition; purified SENP8, Z-RLRGG-aminoluciferin cleavage, luminescence; inhibition, % at 10 µM; 1.2% of 330,000 active; AID 2540; in the data active means inhibition above about 50%
SENP8 confirm: confirmation of human SENP8 protease inhibitors | shares compounds with SENP7 block | Recombinant SENP8, Z-RLRGG-aminoluciferin luminescence, 60 min | inhibition, % at 12.5 µM | 40% of 6,200 active;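 active means mean inhibition across replicates above about 50%, limit read from the data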
SENP6 conf: human SENP6 inhibition, confirmed. shares compounds with SENP7 block. recombinant SENP6, Z-RLRGG-aminoluciferin luminescence. inhibition, % at 12.5 µM. 58% of 6,200 active. AID 488915
SENP7 conf: confirmation of human SENP7 protease inhibitors; shares compounds with SENP7 block; recombinant SENP7, Z-RLRGG-aminoluciferin luminescence, 40 min; inhibition, % at 12.5 µM; 69% of 6,200 active
Casp3 SENP sel: selectivity test for SENP inhibitors: human caspase-3 inhibition; inhibition, % at 12.5 µM; 60% of 6,200 active; shares compounds with SENP7 block; purified caspase-3, Z-DEVD-aminoluciferin luminescence, 60 min;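 active means mean inhibition above about 50%, limit read from the data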
SENP luc ctr: counter-screen for SENP inhibitors: luminescence interference | 39% of 6,200 active | Pre-incubated SENP8/Z-RLRGG-aminoluciferin, luciferase luminescence interference | inhibition, % at 12.5 µM | shares compounds with SENP7 block;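 active means mean inhibition above about 50% when retested at one dose, limit read from the data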
Each line names hits and unclear results; the compound was inactive in the other large screens (follow-up assays come after a bar, where shown). An excerpt weighted towards active compounds, which were near 2.9% of everything screened.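 How the source made its calls, unless noted: active means mean inhibition above about 50% in the one-dose retest (limit read from the data); inactive means the rest.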

CS(=O)(=O)c1ccc2nc(NC(=O)c3cccc([N+](=O)[O-])c3)sc2c1	SENP6 block 95, SENP7 block 97, SENP8 block-2 95 | SENP8 confirm 98 | SENP6 conf 99 | SENP7 conf 102 | Casp3 SENP sel 97 | SENP luc ctr 78
COC(=O)C1=CN(c2ccc(Oc3ccccc3)cc2)C(N)=C(C#N)C1c1ccc(-c2ccccc2)cc1 (centres undefined)	none (no result: SENP6 block, SENP7 block, Apaf-1 inh, SENP8 block-2)
O=C(O)C(C(O)c1ccc([N+](=O)[O-])cc1)[n+]1ccccc1 (centres undefined)	none
COc1ccc(-c2nnc(SCc3ccccc3F)o2)cc1	SENP6 block 69.2, SENP7 block 67.1, SENP8 block-2 53.3 | SENP8 confirm 68.3 | SENP6 conf 70.0 | SENP7 conf 89.2 | Casp3 SENP sel inactive | SENP luc ctr 50.6
Cc1ccc(C(=O)N/C(=C\c2ccc(-c3cccc([N+](=O)[O-])c3)o2)C(=O)NCCCN2CCOCC2)cc1	none
COc1cccc(O)c1CN1CCC(C(=O)Nc2ccc(Oc3cccnc3)cc2)CC1	none
Cc1ccc(S(=O)(=O)c2ccc([N+](=O)[O-])o2)cc1	none (no result: SENP6 block, SENP7 block, Apaf-1 inh, SENP8 block-2)
COc1ccc(CN=C(C)c2c(C(F)(F)F)[nH]n(-c3nc4ccccc4s3)c2=O)cc1	SENP6 block 85.2, SENP7 block 91.3 | SENP8 confirm inactive | SENP6 conf inactive | SENP7 conf inactive | Casp3 SENP sel 50.1 | SENP luc ctr 54.2
Cc1cc(C(=O)Nc2ccccn2)cs1	SENP6 block 72, SENP7 block 71 | SENP8 confirm inactive | SENP6 conf inactive | SENP7 conf 85 | Casp3 SENP sel 85 | SENP luc ctr 63
Cc1oncc1C(=O)Nc1cccc2ccccc12	none
O=C(Nc1ccc(Br)cc1)c1cc2ccccn2n1	SENP7 block 64, SENP8 block-2 71 | SENP8 confirm inactive | SENP6 conf inactive | SENP7 conf 88 | Casp3 SENP sel 65 | SENP luc ctr inactive
Cc1[nH][nH]c(=O)c1C(c1ccc(-c2ccc(C(=O)O)cc2)o1)c1c(C)[nH][nH]c1=O	none (no result: SENP6 block, SENP7 block, Apaf-1 inh, SENP8 block-2)
O=C(CSc1nnc(-c2ccccn2)o1)Nc1ccccc1F	none
O=C(NNC(=O)c1ccc2ccccc2c1)c1cccc(Cl)c1	none (no result: SENP6 block, SENP7 block, Apaf-1 inh, SENP8 block-2)
Fc1ccccc1CSc1nnc(-c2ccccc2)o1	SENP6 block 53.7 | SENP8 confirm inactive | SENP6 conf inactive | SENP7 conf 63.2 | Casp3 SENP sel inactive | SENP luc ctr inactive
C/C(=N\OC(=O)c1ccc(F)cc1)c1nccs1	SENP6 block 74, SENP7 block 84 | SENP8 confirm inactive | SENP6 conf inactive | SENP7 conf 50 | Casp3 SENP sel 56 | SENP luc ctr inactive
COc1ccc(-c2ccc3oc(-c4ccsc4)cc(=O)c3c2)cn1	SENP7 block 70.1 | SENP8 confirm inactive | SENP6 conf inactive | SENP7 conf inactive | Casp3 SENP sel inactive | SENP luc ctr inactive
CC(=O)C(Cc1ccccc1)NC(=O)COC(=O)c1cc(S(=O)(=O)N2CCOCC2)ccc1F (centres undefined)	none (no result: SENP6 block, SENP7 block, Apaf-1 inh, SENP8 block-2)
CN(C(=O)CSc1nnc(COc2ccccc2F)n1N)C1CCS(=O)(=O)C1 (centres undefined)	none
CSc1nccc(N/N=C/c2ccccc2)n1	SENP6 block 64, SENP7 block 74, SENP8 block-2 53 | SENP8 confirm inactive | SENP6 conf inactive | SENP7 conf 81 | Casp3 SENP sel 69 | SENP luc ctr inactive
